Results from ChEMBL document CHEMBL4765345, “Design, synthesis, and biological evaluation of dual targeting inhibitors of histone deacetylase 6/8 and bromodomain BRPF1” (Eur J Med Chem, 2020).

Assays:
[1] = system: HL-60; experiment: Antiproliferative activity against human HL60 assessed as reduction in cell growth at 1 uM by CellTiter-non radioactive cell proliferation assay; assay type: functional
[2] = system: HL-60; experiment: Antiproliferative activity against human HL60 assessed as reduction in cell growth at 100 uM by CellTiter-non radioactive cell proliferation assay; assay type: functional
[3] = system: THP-1; experiment: Antiproliferative activity against human THP-1 assessed as reduction in cell growth at 100 uM by CellTiter-non radioactive cell proliferation assay; assay type: functional
[4] = system: THP-1; experiment: Antiproliferative activity against human THP-1 assessed as reduction in cell growth at 20 uM by CellTiter-non radioactive cell proliferation assay; assay type: functional
[5] = system: HL-60; experiment: Antiproliferative activity against human HL60 assessed as reduction in cell growth at 20 uM by CellTiter-non radioactive cell proliferation assay; assay type: functional
[6] = target: T1, Protein deacetylase HDAC6 (Homo sapiens, UniProt Q9UBN7); experiment: Inhibition of recombinant human HDAC6 using Z-(Ac)Lys-AMC as substrate after 90 mins by fluorescence based micro plate assay
T1 sequence (Q9UBN7 whole entry): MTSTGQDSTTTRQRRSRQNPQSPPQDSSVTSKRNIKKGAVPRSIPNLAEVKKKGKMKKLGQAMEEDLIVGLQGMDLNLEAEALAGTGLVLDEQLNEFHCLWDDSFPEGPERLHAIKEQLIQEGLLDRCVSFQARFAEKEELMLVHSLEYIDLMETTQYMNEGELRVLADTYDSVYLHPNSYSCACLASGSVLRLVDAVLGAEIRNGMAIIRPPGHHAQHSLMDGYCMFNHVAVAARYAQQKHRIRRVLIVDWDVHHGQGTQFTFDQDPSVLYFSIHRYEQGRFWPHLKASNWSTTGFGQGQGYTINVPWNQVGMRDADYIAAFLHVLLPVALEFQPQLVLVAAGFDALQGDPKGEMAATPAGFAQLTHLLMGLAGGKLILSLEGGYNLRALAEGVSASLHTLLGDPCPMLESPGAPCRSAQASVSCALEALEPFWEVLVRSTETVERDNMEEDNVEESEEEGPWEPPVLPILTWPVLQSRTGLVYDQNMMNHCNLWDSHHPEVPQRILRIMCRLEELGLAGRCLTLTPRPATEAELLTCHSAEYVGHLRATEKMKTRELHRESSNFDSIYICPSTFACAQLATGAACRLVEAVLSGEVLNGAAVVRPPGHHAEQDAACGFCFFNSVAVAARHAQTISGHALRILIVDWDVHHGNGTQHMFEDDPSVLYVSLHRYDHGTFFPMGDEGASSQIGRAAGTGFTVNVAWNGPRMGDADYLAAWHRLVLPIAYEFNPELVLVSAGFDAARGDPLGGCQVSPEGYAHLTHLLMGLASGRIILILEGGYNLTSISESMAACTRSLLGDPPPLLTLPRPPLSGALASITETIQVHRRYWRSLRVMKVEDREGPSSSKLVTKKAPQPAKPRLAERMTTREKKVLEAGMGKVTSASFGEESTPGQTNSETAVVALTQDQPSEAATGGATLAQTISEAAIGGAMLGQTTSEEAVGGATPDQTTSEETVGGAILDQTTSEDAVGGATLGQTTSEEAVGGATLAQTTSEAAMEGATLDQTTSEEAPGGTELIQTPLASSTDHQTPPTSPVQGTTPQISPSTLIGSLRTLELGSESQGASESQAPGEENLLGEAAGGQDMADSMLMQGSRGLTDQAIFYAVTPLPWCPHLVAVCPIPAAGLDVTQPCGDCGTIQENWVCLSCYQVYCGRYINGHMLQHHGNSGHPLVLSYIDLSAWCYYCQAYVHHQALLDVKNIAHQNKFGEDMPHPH
Outline: (§1)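 Recombinant human HDAC1 or HDAC6 incubated 90 min at 37 °C with 10.5 μM ZMAL (Z-(Ac)Lys-AMC) and increasing inhibitor concentrations, using a homogeneous fluorescence assay. Fluorescence read at Ex 390/Em 460 nm.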

[7] = target: T2, Peregrin (Homo sapiens, UniProt P55201); experiment: Binding affinity to BRPF1 (unknown origin) by Isothermal titration calorimetry; settings: read-out: Kd
T2 sequence (P55201 whole entry): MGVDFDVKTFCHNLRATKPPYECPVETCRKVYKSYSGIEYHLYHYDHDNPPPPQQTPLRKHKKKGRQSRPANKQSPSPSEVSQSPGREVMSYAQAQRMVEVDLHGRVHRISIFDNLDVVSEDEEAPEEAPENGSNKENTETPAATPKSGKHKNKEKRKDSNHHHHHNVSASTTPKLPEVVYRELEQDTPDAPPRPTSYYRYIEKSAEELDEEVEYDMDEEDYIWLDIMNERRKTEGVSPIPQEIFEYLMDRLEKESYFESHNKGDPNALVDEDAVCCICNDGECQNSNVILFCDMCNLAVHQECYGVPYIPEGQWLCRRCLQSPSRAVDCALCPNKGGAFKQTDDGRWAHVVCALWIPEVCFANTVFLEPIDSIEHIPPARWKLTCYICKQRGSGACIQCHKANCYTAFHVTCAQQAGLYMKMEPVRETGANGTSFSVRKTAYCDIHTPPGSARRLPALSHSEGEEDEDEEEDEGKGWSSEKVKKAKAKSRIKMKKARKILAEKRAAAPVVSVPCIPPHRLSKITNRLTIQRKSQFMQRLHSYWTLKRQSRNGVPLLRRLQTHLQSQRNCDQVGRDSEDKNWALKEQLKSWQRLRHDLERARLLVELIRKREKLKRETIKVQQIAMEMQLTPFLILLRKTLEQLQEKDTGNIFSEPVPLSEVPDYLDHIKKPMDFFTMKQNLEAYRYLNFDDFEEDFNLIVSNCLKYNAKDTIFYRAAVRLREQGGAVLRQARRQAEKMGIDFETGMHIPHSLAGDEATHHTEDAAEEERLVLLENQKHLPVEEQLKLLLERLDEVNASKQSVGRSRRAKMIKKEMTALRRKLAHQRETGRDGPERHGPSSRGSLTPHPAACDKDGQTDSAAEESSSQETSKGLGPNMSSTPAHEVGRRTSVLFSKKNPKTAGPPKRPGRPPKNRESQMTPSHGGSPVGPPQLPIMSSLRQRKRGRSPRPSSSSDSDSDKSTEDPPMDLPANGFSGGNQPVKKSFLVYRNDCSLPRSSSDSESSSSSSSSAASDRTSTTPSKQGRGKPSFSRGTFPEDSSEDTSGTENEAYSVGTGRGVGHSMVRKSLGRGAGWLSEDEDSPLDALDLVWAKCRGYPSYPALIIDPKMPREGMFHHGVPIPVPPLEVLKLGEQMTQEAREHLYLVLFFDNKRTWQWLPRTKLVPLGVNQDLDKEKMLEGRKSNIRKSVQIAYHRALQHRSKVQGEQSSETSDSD
Outline: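 Isothermal titration calorimetry with recombinant BRPF1 (200–400 μM) in the injection syringe titrated into ligand (20–40 μM) in the sample cell. Kd was fitted from the titrations and reported with its P99 interval.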

[8] = target: T3, Histone deacetylase 1 (Homo sapiens, UniProt Q13547); experiment: Inhibition of recombinant human HDAC1 using Z-(Ac)Lys-AMC as substrate after 90 mins by fluorescence based micro plate assay; outline: as §1
[9] = target: T4, Histone deacetylase 8 (Homo sapiens, UniProt Q9BY41); experiment: Inhibition of human recombinant HDAC8 using H2N-Arg-His-Lys(Ac)-Lys(Ac)-AMC as substrate after 90 mins by fluorescence based micro plate assay
T4 sequence (Q9BY41 whole entry): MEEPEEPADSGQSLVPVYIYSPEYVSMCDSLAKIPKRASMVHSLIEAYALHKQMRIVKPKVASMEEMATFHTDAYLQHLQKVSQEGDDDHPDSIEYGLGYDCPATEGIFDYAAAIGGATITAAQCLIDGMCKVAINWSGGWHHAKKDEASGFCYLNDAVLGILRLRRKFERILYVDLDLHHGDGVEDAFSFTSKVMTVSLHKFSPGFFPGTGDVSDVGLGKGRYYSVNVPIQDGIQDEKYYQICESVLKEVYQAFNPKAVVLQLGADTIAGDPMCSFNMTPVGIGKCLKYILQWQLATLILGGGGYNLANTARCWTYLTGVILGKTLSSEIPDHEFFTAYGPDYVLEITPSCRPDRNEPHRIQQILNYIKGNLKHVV

[10] = target: T3, Histone deacetylase 1; experiment: Inhibition of recombinant human HDAC1 at 10 uM using Z-(Ac)Lys-AMC as substrate after 90 mins by fluorescence based micro plate assay; outline: as §1
[11] = target: T5, Protein deacetylase HDAC6 (Homo sapiens) (UniProt Q9UBN7); experiment: Inhibition of recombinant human HDAC6 at 1 uM using Z-(Ac)Lys-AMC as substrate after 90 mins by fluorescence based micro plate assay; outline: as §1
T5 sequence (whole entry): T1 sequence (Q9UBN7 whole entry)

[12] = target: T5, Protein deacetylase HDAC6 (Homo sapiens); experiment: Inhibition of recombinant human HDAC6 at 10 uM using Z-(Ac)Lys-AMC as substrate after 90 mins by fluorescence based micro plate assay; outline: as §1
[13] = system: THP-1; experiment: Antiproliferative activity against human THP-1 assessed as reduction in cell growth at 1 uM by CellTiter-non radioactive cell proliferation assay; assay type: functional
[14] = system: HL-60; experiment: Antiproliferative activity against human HL60 assessed as reduction in cell growth at 4 uM by CellTiter-non radioactive cell proliferation assay; assay type: functional
Outline: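 HL60 cells plated at 5000 per well and given inhibitor or DMSO vehicle immediately. Compounds diluted from 200x DMSO stocks; three replicates per concentration. Growth read by CellTiter 96 Aqueous (MTS) assay. GI50 is the concentration cutting metabolically active cells by 50% versus DMSO control, taken from absorbance against log concentration.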

[15] = target: T3, Histone deacetylase 1; experiment: Inhibition of recombinant human HDAC1 at 1 uM using Z-(Ac)Lys-AMC as substrate after 90 mins by fluorescence based micro plate assay; outline: as §1

T3 sequence (Q13547 whole entry): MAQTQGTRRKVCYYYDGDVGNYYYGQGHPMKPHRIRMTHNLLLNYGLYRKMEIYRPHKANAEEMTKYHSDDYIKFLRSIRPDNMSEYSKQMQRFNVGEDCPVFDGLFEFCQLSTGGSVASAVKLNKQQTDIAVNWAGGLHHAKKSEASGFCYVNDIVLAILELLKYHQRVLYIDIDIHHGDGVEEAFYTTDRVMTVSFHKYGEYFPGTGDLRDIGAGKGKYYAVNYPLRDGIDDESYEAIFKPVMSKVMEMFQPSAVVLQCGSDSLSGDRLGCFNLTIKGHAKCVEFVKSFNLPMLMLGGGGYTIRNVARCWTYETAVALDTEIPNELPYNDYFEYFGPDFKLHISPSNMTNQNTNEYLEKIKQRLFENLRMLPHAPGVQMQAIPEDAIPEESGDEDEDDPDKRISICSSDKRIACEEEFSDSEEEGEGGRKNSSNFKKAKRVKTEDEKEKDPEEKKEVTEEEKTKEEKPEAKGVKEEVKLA

Compound | inhibition at 1 µM [1] | inhibition at 100 µM [2] | inhibition at 100 µM [3] | inhibition at 20 µM [4] | inhibition at 20 µM [5] | IC50 [6] | Kd [7] | IC50 [8] | IC50 [9] | inhibition [10] | inhibition [11] | inhibition [12] | inhibition at 1 µM [13] | inhibition at 4 µM [14] | inhibition [15]
COc1ccc(C(=O)NOCc2ccc(OC(C)=O)cc2)cc1S(=O)(=O)Nc1ccc2c(c1)cc(C)c(=O)n2C | 0% | 95% | 27% | 3% | 0% |  |  |  |  |  |  |  |  |  | 
COc1ccc(C(=O)NO)cc1C(=O)Nc1ccc2c(c1)cc(C)c(=O)n2C |  |  |  |  |  | 709 nM | 857 nM | 6900 nM | 65 nM |  |  |  |  |  | 
COc1ccc(C(=O)NO)cc1CNc1ccc2c(c1)cc(C)c(=O)n2C |  |  |  |  |  |  |  |  | 555 nM | 31% | 40% | 68% |  |  | 
COC(=O)c1ccc(S(=O)(=O)Nc2ccc3c(c2)cc(C)c(=O)n3C)cc1 | 5% | 68% | 95% | 85% | 22% |  |  |  |  |  |  |  | 0% |  | 
Cc1cc2cc(NC(=O)c3cc(C(=O)NO)ccc3Cl)ccc2n(C)c1=O |  |  |  |  |  |  |  |  | 113 nM |  |  |  |  |  | 
Cc1cc2cc(NS(=O)(=O)Cc3ccc(C(=O)NOCc4ccc(O)cc4)cc3)ccc2n(C)c1=O |  |  | 91% | 1% |  |  |  |  |  |  |  |  | 0% |  | 
COC(=O)c1ccc(CS(=O)(=O)Nc2ccc3c(c2)cc(C)c(=O)n3C)cc1 | 15% | 78% | 93% | 9% | 14% |  |  |  |  |  |  |  | 0% |  | 
COc1cc(C(=O)NO)ccc1CS(=O)(=O)Nc1ccc2c(c1)cc(C)c(=O)n2C |  | 0% |  | 0% | 0% |  | 1580 nM |  | 231 nM | 29% | 15% | 46% |  | 0% | 11%
Cc1cc2cc(NS(=O)(=O)Cc3cccc(C(=O)NO)c3)ccc2n(C)c1=O |  | 0% | 0% | 0% | 0% |  |  |  | 465 nM | 26% | 3% | 33% | 0% | 0% | 2%
COc1ccc(C(=O)NO)cc1CS(=O)(=O)Nc1ccc2c(c1)cc(C)c(=O)n2C |  | 0% | 0% | 0% | 0% |  |  |  | 158 nM | 29% | 14% | 63% | 0% | 0% | 4%
COc1ccc(C(=O)NOCc2ccccc2)cc1S(=O)(=O)Nc1ccc2c(c1)cc(C)c(=O)n2C | 2% | 13% |  | 20% |  |  |  |  |  |  |  |  |  |  | 
Cc1cc2cc(NCc3cc(C(=O)NO)ccc3Cl)ccc2n(C)c1=O |  |  |  |  |  |  |  |  | 3190 nM | 20% | 28% | 84% |  |  | 
